Results on 5 substances are retold here after PMC11605122 (Nature Communications, 2024).

“Also recorded” adds a separate entry of the source.

Data set [1] is described as follows: peptide concentration in plasma. Conditions: DIO mice, 24 h post-injection, 50 nmol/kg s.c., n = 6; cAMP bioassay. The data set is classed as in vivo, mouse. In short, it runs like this:
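Plasma activity was read in a cAMP assay on CHO cells expressing human GLP-1R, in HBSS pH 7.4 with 25 mM HEPES, 0.1% BSA and 0.5 mM IBMX. Serial dilutions were run in duplicate for 30 min at RT with HTRF detection. Standards were reference peptide spiked into 0.2% (final) naïve plasma. Sample ratio = sample EC50/reference EC50; concentration = known top concentration/ratio.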

Data set [2] relates to POMC neurons, arcuate nucleus. The experiment in a line: cFos-positive POMC neurons in ARC. The data set is classed as in vivo, mouse. The conditions noted are these: DIO mice, Fc-GLP1, 1 week. In short, it runs like this: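 Brain slices were blocked 2 h at RT in PBS with 1% BSA and 0.1% Triton X-100. They were incubated overnight at 4 °C with anti-POMC and anti-c-Fos, then with secondary antibodies in 1% BSA/PBS for 2 h at RT, protected from light.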

The next data set in a line: plasma FFAs. The data set is classed as in vivo, mouse.
Another data set in a line: BAT skin temperature. The data set is classed as in vivo, mouse. The conditions noted are these: DIO mice, Fc-GLP1.
Another data set in a line: plasma insulin. The data set is classed as in vivo, mouse. Conditions: DIO mice, Fc-GLP1. The method in brief: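 Plasma ALT was read with Reflotron strips and plasma TGs by colorimetric assay. Serum FGF21 and plasma adiponectin and insulin were measured by ELISA.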
The nature of the next data set: blood ketone bodies. It counts as in vivo, mouse. The conditions noted are these: DIO mice, Fc-GLP1. In short, it runs like this:
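DIO mice were fed 60%-fat HFD from 8 weeks of age, for 12 weeks (males) or 24 weeks (females); one male cohort was housed at 30 °C. The test compound was given s.c. every 2 days in 50 mM sodium phosphate/300 mM mannitol pH 6.9. Glucose and ketone bodies were read in tail-vein blood.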

For a further data set, the system named is BAT, eWAT, iWAT. The experiment in a line: UCP1 and TH protein. The conditions noted are these: DIO mice, Fc-GLP1. It counts as in vivo, mouse.
A further data set in a line: body weight, HFD-fed. The conditions noted are these: DIO mice, 1 week. It counts as in vivo, mouse.
The test system of the next data set is GCGR and GLP-1R. Conditions: vs cognate ligands; cited from earlier work.
The conditions of data set [3]: cited from earlier work.
For data set [4] the following is noted: cited from earlier work. The source holds these as a separate data set.
In another data set the test system is GCGR. The experiment in a line: block of glucagon-induced glucose elevation in lean mice. The data set is classed as in vivo, mouse.
A further data set concerns eWAT explants. Description: lipolysis. Conditions: 10 nM glucagon, 4 h. The data set is classed as cell-based, mouse.
For data set [5] the following is noted: cited from earlier work. The source holds these as a separate data set.

With “HGEGTFTSDVSSYLEGQAAKEFIAWLVKGG-linker-Fc [Fc-GLP1, reference compound]”, in data set [1], the peptide plasma level is reported as 105.1 ± 18.33 nM. For the same substance, the “cFos positive POMC neurons” value in data set [2] is on record as “an increase in cFos positive POMC neurons”. Also, in “plasma FFAs” (DIO mice, Fc-GLP1, 6 h), the “plasma FFAs” value is recorded as “elevation of FFAs was not observed”. Moreover, the BAT temperature result in the data set “BAT skin temperature” is listed as “neither UCP1 nor BAT temperature were increased”. The plasma insulin peak result in “plasma insulin” is “a lower insulin peak”. Also, the ketogenesis result in “blood ketone bodies” was “ketogenesis was not elevated”. In addition, the “UCP1 in BAT” value in the data set on BAT, eWAT, iWAT is “neither UCP1 nor BAT temperature were increased”. Further, the “loss of body weight” value in “body weight, HFD-fed” (Fc-GLP1 50 nmol/kg) worked out at 11.0 ± 0.46%.

Turning to “OXM: native peptide oxyntomodulin, activates both GLP-1R and GCGR”, the “affinity to GLP-1R and GCGR” value in the data set on GCGR and GLP-1R is reported as “reduced affinity compared with their cognate ligands”. Moreover, the half-life in circulation result in [3] is listed as “short half-life in circulation”.

In the case of cotadutide, in data set [4] (obese/overweight individuals, type 2 diabetes), the “postprandial glucose, body weight, hepatic fat” value was “improved postprandial glucose excursions and reduced body weight and hepatic fat”. In addition, in [4] (phase 2b trial), the “glycemia, body weight, MASLD” value is “reduced glycemia and body weight and improved metabolic-dysfunction associated steatotic liver disease (MASLD)”. Also, the “liver metabolism, MASH and fibrosis” value in data set [3] (C57BL/6J or ob/ob mice) was “more effective than obeticholic acid in improving liver metabolism and ameliorating MASH and fibrosis”. The “liver inflammation and adipocyte apoptosis” value in data set [3] is “decreased liver inflammation and apoptosis in adipocytes”.

On to “des-His1-[Glu9]-Glucagon (1-29) amide [GCGRant, reference compound]”, for which, in the data set on GCGR, the “block of glucagon effect on glucose” value is given as “able to block the effect of glucagon in elevating glucose levels in lean mice”. The same substance came in with a body weight loss in “body weight, HFD-fed” (GCGRant alone (1 mg/kg i.p. daily)) of 6.8 ± 0.46%.

For glucagon: native GCGR ligand, the lipolysis entry with eWAT explants is on record as “increased lipolysis in eWAT explants”. In data set [5], the “FFA concentration, supraphysiological administration” value is listed as “increased FFA concentration”. In [5] (humans), the “plasma FFAs, physiological doses” value is recorded as “did not find elevation in plasma FFAs in humans”. The “lipolysis ex vivo in WAT explants” value in [5] (wild-type or adipocyte-specific GCGR-deficient mice, 1 h) is listed as “lack of effect of glucagon in lipolysis ex vivo in WAT explants”. Also, the “circulating FFAs / lipolysis” value in the data set “plasma FFAs” (lean mice, glucagon (100 nmol/kg), 1 h) is on record as “this effect was not detected at 1 h; also recorded: did not increase lipolysis at 1 h”. Further, the “circulating FFAs” value in the data set “plasma FFAs” (lean mice, glucagon, 6 h post-injection) is recorded as “an increase of circulating FFAs at 6 h post-injection”.
